Measured values taken from ChEMBL document CHEMBL1914331, “N-O chemistry for antibiotics: discovery of N-alkyl-N-(pyridin-2-yl)hydroxylamine scaffolds as selective antibacterial agents using nitroso Diels-Alder and ene chemistry” (J Med Chem, 2011).

Columns and labels:
[1] = tested on: PC-3; assay: Cytotoxicity against human PC3 cells; type: cell-based
[2] = tested on: HeLa; assay: Cytotoxicity against human HeLa cells; type: cell-based
[3] = tested on: Micrococcus luteus; assay: Antimicrobial activity against Micrococcus luteus ATCC 10240 after 24 hrs by Kirby-Bauer agar diffusion assay; type: functional
How it was run: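 Modified Kirby-Bauer well diffusion. Overnight LB cultures (18–24 h) were standardized in 0.9% saline to 0.5 McFarland and mixed into melted MHII agar at 47–50 °C, giving ~5×10³ CFU/mL. 9 mm wells received 50 µL of 2.0 mM compound in 10:1 MeOH:DMSO. Plates were incubated 24 h at 37 °C, then growth-inhibition zone diameter was measured (mm) by caliper.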

[4] = tested on: MCF7; assay: Cytotoxicity against human MCF7 cells; type: cell-based

| Structure (SMILES) | Activity [1] | Activity [2] | diameter of the inhibition zone (DIZ) [3] | Activity [4] |
| --- | --- | --- | --- | --- |
| CC(C)(C)O[C@@H]1C=C[C@@H](N(O)C(=O)Cc2ccccc2)C1 (racemic) | Non-toxic | Non-toxic | <=14 mm | Non-toxic |
| O=Nc1ncc(C(F)(F)F)cc1Cl | Non-toxic | Non-toxic | <=14 mm | Non-toxic |
| Clc1ccc(N2OC3C=CC2C3)nc1 (racemic) | Non-toxic | Non-toxic | <=14 mm | Non-toxic |
| COc1ccc(CON(Cc2cccc(Oc3ccccc3)c2)c2ccccn2)cc1 | Non-toxic | Non-toxic | <=14 mm | Non-toxic |
| CO[C@@H]1C=C[C@@H](N(O)C(=O)OC(C)(C)C)C1 (racemic) | Non-toxic | Non-toxic | <=14 mm | Non-toxic |
| Cc1cccnc1N=O | Non-toxic | Non-toxic | <=14 mm | Non-toxic |
| COc1ccc(CON(Cc2ccccc2)Cc2ccccn2)cc1 | Non-toxic | Non-toxic |  | Non-toxic |
| CO[C@@H]1C=CC[C@H]1N(O)c1ccc(Br)cn1 (racemic) | Non-toxic | Non-toxic | >14 mm | Non-toxic |
| Cc1cccnc1N(O)[C@@H]1CC=C[C@H]1OC(C)C (racemic) | Non-toxic | Non-toxic | >14 mm | Non-toxic |
| C=C(C)C(C)N(O)C(=O)[C@H](C)NC(=O)OC(C)(C)C (mixture of isomers) | Non-toxic | Non-toxic | <=14 mm | Non-toxic |
| O[C@@H]1C=C[C@@H](N(O)c2ccc(Br)cn2)C1 (racemic) | Non-toxic | Non-toxic | >14 mm | Non-toxic |
| CC(C)C[C@H](NC(=O)OC(C)(C)C)C(=O)NO | Non-toxic | Non-toxic | <=14 mm | Non-toxic |
| CO[C@@H]1C=C[C@@H](N(O)C(=O)Cc2ccccc2)C1 (racemic) | Non-toxic | Non-toxic | <=14 mm | Non-toxic |
| Cc1ccnc(N=O)c1 | Non-toxic | Non-toxic | <=14 mm | Non-toxic |
| COc1ccc(CON(C)c2ccccn2)cc1 | Non-toxic | Non-toxic | <=14 mm | Non-toxic |
| Cc1cccc(N(O)[C@@H]2CCC=C[C@H]2OC(C)C)n1 (racemic) | Non-toxic | Non-toxic | >14 mm | Non-toxic |
| CC(C)(C)O[C@@H]1C=CCC[C@H]1N(O)c1ccc(Br)cn1 (racemic) | Non-toxic | Non-toxic | >14 mm | Non-toxic |
| C=CCO[C@@H]1C=CCC[C@H]1N(O)c1ccc(Br)cn1 (racemic) | Non-toxic | Non-toxic | >14 mm | Non-toxic |
| CO[C@@H]1C=CCC[C@H]1N(O)C(=O)Cc1ccccc1 (relative stereo) | Non-toxic | Non-toxic | <=14 mm | Non-toxic |
| CC(C)(C)OC1C=C[C@@H](N(O)c2ccc(Br)cn2)C1 (mixture of isomers) | Non-toxic | Non-toxic | >14 mm | Non-toxic |
| CO[C@@H]1C=C[C@@H](N(O)C(=O)Cc2ccccc2)CC1 (racemic) | Non-toxic | Non-toxic | <=14 mm | Non-toxic |
| Cc1cc(N2OC3C=CC2C3)no1 (racemic) | Non-toxic | Non-toxic | <=14 mm | Non-toxic |
| O[C@@H]1C=CCC[C@H]1N(O)c1ccc(Br)cn1 (racemic) | Non-toxic | Non-toxic | >14 mm | Non-toxic |
| CC1=CCCCC1N(O)c1cc(C)on1 (racemic) | Non-toxic | Non-toxic | >14 mm | Non-toxic |
| Cc1cccc(N2OC3C=CC2C3)n1 (racemic) | Non-toxic | Non-toxic | <=14 mm | Non-toxic |

| Structure (SMILES) | Activity [1] | Activity [2] | diameter of the inhibition zone (DIZ) [3] | Activity [4] |
| --- | --- | --- | --- | --- |
| C=C(C)C(CC/C(C)=C/CO)N(O)c1ccc(Br)cn1 (racemic) | Non-toxic | Non-toxic | >14 mm | Non-toxic |
| O=C(Cc1ccccc1)N1OC2C=CC1C2 (racemic) | Non-toxic | Non-toxic | <=14 mm | Non-toxic |
| CC(C)OC1C=C[C@@H](N(O)c2ccc(Cl)cn2)C1 (mixture of isomers) | Non-toxic | Non-toxic | >14 mm | Non-toxic |
| CO[C@@H]1C=CC[C@H]1N(O)c1ccc(Cl)cn1 (racemic) | Non-toxic | Non-toxic | >14 mm | Non-toxic |
| O=Nc1ccc(Cl)cn1 | Non-toxic | Non-toxic | <=14 mm | Non-toxic |
| Cc1cc(N(O)[C@@H]2C=CC(OC(C)(C)C)C2)no1 (mixture of isomers) | Non-toxic | Non-toxic | >14 mm | Non-toxic |
| C=CCN(OCc1ccc(OC)cc1)c1ccccn1 | Non-toxic | Non-toxic | <=14 mm | Non-toxic |
| Cc1cccc(N(O)[C@@H]2C=C[C@@H](OC(C)C)CC2)n1 (racemic) | Non-toxic | Non-toxic | >14 mm | Non-toxic |
| Cc1cccc(N(O)[C@@H]2C=C[C@@H](OC(C)(C)C)CC2)n1 (racemic) | Non-toxic | Non-toxic | >14 mm | Non-toxic |
| O=Nc1ccc2ccccc2n1 | Non-toxic | Non-toxic | <=14 mm | Non-toxic |
| Cc1cccc(N(O)[C@@H]2CCC=C[C@H]2OC(C)(C)C)n1 (racemic) | Non-toxic | Non-toxic | >14 mm | Non-toxic |
| CCc1cccc(N=O)n1 | Non-toxic | Non-toxic | <=14 mm | Non-toxic |
| C=C(CN(O)c1cc(C)on1)c1ccccc1 | Non-toxic | Non-toxic | >14 mm | Non-toxic |
| Cc1cccc(N=O)n1 | Non-toxic | Non-toxic | <=14 mm | Non-toxic |
| COC1C=C[C@@H](N(O)c2ccc(Br)cn2)C1 (mixture of isomers) | Non-toxic | Non-toxic | >14 mm | Non-toxic |
| CO[C@@H]1C=CC[C@H]1N(O)c1ncccc1C (racemic) | Non-toxic | Non-toxic | >14 mm | Non-toxic |
| O=Nc1ccc(Br)cn1 | Non-toxic | Non-toxic | <=14 mm | Non-toxic |
| CC(C)(C)O[C@@H]1C=C[C@@H](N(O)c2ccc(Br)cn2)CC1 (racemic) | Non-toxic | Non-toxic | >14 mm | Non-toxic |
| O=C(c1ccccc1)N1OC2C=CC21 (racemic) | Non-toxic | Non-toxic | <=14 mm | Non-toxic |
| Cc1nc(N=O)ccc1Br | Non-toxic | Non-toxic | <=14 mm | Non-toxic |
| C[C@H](NC(=O)OC(C)(C)C)C(=O)NO | Non-toxic | Non-toxic | <=14 mm | Non-toxic |
| CC(C)OC1C=C[C@@H](N(O)c2ccc(Br)cn2)C1 (mixture of isomers) | Non-toxic | Non-toxic | >14 mm | Non-toxic |
| O[C@@H]1C=CC[C@H]1N(O)c1ccc(Br)cn1 (racemic) | Non-toxic | Non-toxic | >14 mm | Non-toxic |
| COc1ccc(CON(Cc2ccccc2)c2cccnc2)cc1 | Non-toxic | Non-toxic |  | Non-toxic |
